This note sets out measurements from ChEMBL document CHEMBL1149705, “Synthesis and antimicrobial evaluation of new chalcones containing piperazine or 2,5-dichlorothiophene moiety” (2007).

Common to all, as to format: functional
Assay [1] deals with Pichia kudriavzevii. Briefly: Antifungal activity against Candida krusei GO3 at 250 ug/ml after 48 hrs by agar well diffusion technique. As to conditions: read-out: IZ.
The next assay deals with Proteus vulgaris. Description: Antibacterial activity against Proteus vulgaris at 250 ug/ml after 48 hrs by agar well diffusion technique. The following applies: read-out: IZ. The gist of the method:
(§1)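 Cup-plate agar well diffusion on nutrient agar, set for 1–1.5 h. Cups of 10 mm were bored with a sterile cork borer, and test solution was added by sterile syringe. Plates were incubated at 37 °C for 48 h. The read-out was inhibition zone diameter in mm, graded 0–6 mild, 7–13 moderate and 14–26 efficacy. Ciprofloxacin was the standard; 10% DMSO served as solvent control.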

The next assay has as its system Staphylococcus aureus. Briefly: Antibacterial activity against Staphylococcus aureus 209p at 250 ug/ml after 48 hrs by agar well diffusion technique. The following applies: read-out: IZ. The gist of the method:
as §1
In general terms: In agar diffusion tests the substance spreads into inoculated agar from a disc or well.

The test system of a further assay is Escherichia coli. Briefly: Antibacterial activity against Escherichia coli ESS 2231 at 250 ug/ml after 48 hrs by agar well diffusion technique. The following applies: read-out: IZ. The gist of the method:
as §1

Another assay concerns Klebsiella pneumoniae. Description: Antibacterial activity against Klebsiella pneumoniae at 250 ug/ml after 48 hrs by agar well diffusion technique. The following applies: read-out: IZ. The gist of the method:
as §1

The test system of the next assay is Aspergillus fumigatus. Description: Antifungal activity against Aspergillus fumigatus at 250 ug/ml after 48 hrs by agar well diffusion technique. The following applies: read-out: IZ. The gist of the method: as §1
Assay [2] concerns Candida albicans. Description: Antifungal activity against Candida albicans at 250 ug/ml after 48 hrs by agar well diffusion technique. As to conditions: read-out: IZ.
The subject of assay [3] is Nakaseomyces glabratus. Briefly: Antifungal activity against Candida glabrata HO3 at 250 ug/ml after 48 hrs by agar well diffusion technique. As to conditions: read-out: IZ.
The subject of assay [4] is Candida albicans. Briefly: Antifungal activity against Candida albicans after 48 hrs by agar well diffusion technique.
In assay [5] the test system is Pichia kudriavzevii. Description: Antifungal activity against Candida krusei GO3 after 48 hrs by agar well diffusion technique.
The test system of assay [6] is Nakaseomyces glabratus. Briefly: Antifungal activity against Candida glabrata HO3 after 48 hrs by agar well diffusion technique.

Values after ≈ are worked out from the molar mass of the structure shown.

Turning to `O=C(/C=C/c1ccccc1)c1ccc(N2CCNCC2)cc1`, the zone of inhibition at 250 µg/mL in the assay on Pichia kudriavzevii [1] came out at 24 mm; in the assay on Proteus vulgaris, 20 mm; in the assay with Staphylococcus aureus, 22 mm; in the assay on Escherichia coli it was 24 mm; in the assay with Klebsiella pneumoniae, 18 mm; with Aspergillus fumigatus, 22 mm. For the same molecule, the zone of inhibition at 250 µg/mL in the assay with Candida albicans [2] and in the assay on Nakaseomyces glabratus [3] was 24 mm each time. For the same molecule, the MIC50 (as a rule, an inhibitory concentration at the 50% level, which refers to growth in some studies and to a panel of isolates in others) stood at 4.56 µg/mL (≈ 15.6 µM) against Candida albicans [4], 5.38 µg/mL (≈ 18.4 µM) in the assay on Pichia kudriavzevii [5] and 7.57 µg/mL (≈ 25.9 µM) with Nakaseomyces glabratus [6].

Regarding `Cc1cccc(/C=C/C(=O)c2ccc(N3CCNCC3)cc2)c1`, the zone of inhibition at 250 µg/mL in the assay on Pichia kudriavzevii [1] worked out at 24 mm; in the assay on Proteus vulgaris, 20 mm; in the assay with Staphylococcus aureus it was 24 mm; in the assay with Escherichia coli, 22 mm; in the assay on Klebsiella pneumoniae, 16 mm; in the assay on Aspergillus fumigatus, 20 mm. The zone of inhibition at 250 µg/mL came out at 16 mm in the assay on Candida albicans [2] and 22 mm with Nakaseomyces glabratus [3]. The MIC50 in the assay with Candida albicans [4] was found to be 6.89 µg/mL (≈ 22.5 µM); in the assay with Pichia kudriavzevii [5], 5.69 µg/mL (≈ 18.6 µM); against Nakaseomyces glabratus [6], 9.94 µg/mL (≈ 32.4 µM).

In the case of `Cc1ccc(/C=C/C(=O)c2ccc(N3CCNCC3)cc2)cc1`, the zone of inhibition at 250 µg/mL in the assay with Pichia kudriavzevii [1] is 22 mm; with Proteus vulgaris, 14 mm; with Staphylococcus aureus, 16 mm; in the assay on Escherichia coli, 14 mm; with Klebsiella pneumoniae, 14 mm; in the assay with Aspergillus fumigatus, 18 mm. The results for the zone of inhibition at 250 µg/mL in the assay on Candida albicans [2] and in the assay on Nakaseomyces glabratus [3] were 22 mm and 24 mm, respectively. For the same molecule, the MIC50 in the assay with Candida albicans [4] was 8.75 µg/mL (≈ 28.6 µM); in the assay on Pichia kudriavzevii [5], 7.02 µg/mL (≈ 22.9 µM); in the assay with Nakaseomyces glabratus [6], 7.66 µg/mL (≈ 25 µM).

With `COc1ccc(/C=C/C(=O)c2cc(Cl)sc2Cl)cc1`, the zone of inhibition at 250 µg/mL turned out to be 18 mm with Pichia kudriavzevii [1]; 14 mm in the assay with Proteus vulgaris; 14 mm with Staphylococcus aureus; 18 mm in the assay with Escherichia coli; 16 mm in the assay on Klebsiella pneumoniae; 22 mm in the assay with Aspergillus fumigatus. In addition, the zone of inhibition at 250 µg/mL in the assay with Candida albicans [2] was 20 mm; with Nakaseomyces glabratus [3], 18 mm. The results for the MIC50 in the assay on Candida albicans [4], in the assay on Pichia kudriavzevii [5] and against Nakaseomyces glabratus [6] were 5 µg/mL (≈ 16 µM), 18.2 µg/mL (≈ 58 µM) and 16.4 µg/mL (≈ 52.3 µM), respectively.

Regarding `O=C(/C=C/c1ccc(Cl)cc1)c1cc(Cl)sc1Cl`, the zone of inhibition at 250 µg/mL in the assay with Pichia kudriavzevii [1] turned out to be 22 mm; in the assay with Proteus vulgaris, 14 mm; with Staphylococcus aureus it was 14 mm; with Escherichia coli it was 16 mm; in the assay on Klebsiella pneumoniae, 8 mm; in the assay on Aspergillus fumigatus, 18 mm. The figures for the zone of inhibition at 250 µg/mL with Candida albicans [2] and in the assay on Nakaseomyces glabratus [3] were 24 mm and 14 mm, respectively. Also, the MIC50 worked out at 4.65 µg/mL (≈ 14.6 µM) with Candida albicans [4], 70 µg/mL (≈ 220 µM) against Pichia kudriavzevii [5] and 40 µg/mL (≈ 126 µM) against Nakaseomyces glabratus [6].

Consider `Cc1cccc(/C=C/C(=O)c2cc(Cl)sc2Cl)c1`, for which the zone of inhibition at 250 µg/mL with Pichia kudriavzevii [1] is 22 mm; in the assay with Proteus vulgaris it was 6 mm; in the assay on Staphylococcus aureus it was 11 mm; in the assay with Escherichia coli it was 20 mm; in the assay with Klebsiella pneumoniae, 10 mm; in the assay on Aspergillus fumigatus, 20 mm. In addition, the zone of inhibition at 250 µg/mL with Candida albicans [2] was 10 mm; in the assay on Nakaseomyces glabratus [3] it was 14 mm. For the same molecule, the figures for the MIC50 in the assay on Candida albicans [4], with Pichia kudriavzevii [5] and in the assay on Nakaseomyces glabratus [6] were 51.1 µg/mL (≈ 172 µM), 42.3 µg/mL (≈ 142 µM) and 65 µg/mL (≈ 219 µM), respectively.

As for `Cc1ccc(/C=C/C(=O)c2cc(Cl)sc2Cl)cc1`, the zone of inhibition at 250 µg/mL came out at 10 mm with Pichia kudriavzevii [1]; 9 mm in the assay with Proteus vulgaris; 12 mm in the assay on Staphylococcus aureus; 16 mm in the assay on Escherichia coli; 8 mm with Klebsiella pneumoniae; 6 mm in the assay on Aspergillus fumigatus. For the same molecule, the zone of inhibition at 250 µg/mL is 16 mm in the assay on Candida albicans [2] and 12 mm in the assay with Nakaseomyces glabratus [3]. Further, the MIC50 against Candida albicans [4] came to 70 µg/mL (≈ 236 µM); with Pichia kudriavzevii [5], 70 µg/mL (≈ 236 µM); in the assay with Nakaseomyces glabratus [6], 80 µg/mL (≈ 269 µM).

`COc1cc(/C=C/C(=O)c2cc(Cl)sc2Cl)cc(OC)c1OC`: the zone of inhibition at 250 µg/mL in the assay with Pichia kudriavzevii [1] stood at 22 mm; in the assay with Proteus vulgaris it was 12 mm; in the assay on Staphylococcus aureus it was 12 mm; with Escherichia coli it was 14 mm; with Klebsiella pneumoniae, 6 mm; with Aspergillus fumigatus it was 14 mm. Further, the zone of inhibition at 250 µg/mL with Candida albicans [2] is 6 mm; with Nakaseomyces glabratus [3], 20 mm. Moreover, the results for the MIC50 with Candida albicans [4], in the assay with Pichia kudriavzevii [5] and with Nakaseomyces glabratus [6] were 78 µg/mL (≈ 209 µM), 40.1 µg/mL (≈ 108 µM) and 45.1 µg/mL (≈ 121 µM), respectively.

With `O=C(/C=C/c1cccc([N+](=O)[O-])c1)c1cc(Cl)sc1Cl`, the zone of inhibition at 250 µg/mL in the assay with Pichia kudriavzevii [1] is 12 mm; in the assay on Proteus vulgaris it was 18 mm; with Staphylococcus aureus it was 24 mm; in the assay on Escherichia coli, 22 mm; in the assay on Klebsiella pneumoniae, 20 mm; with Aspergillus fumigatus, 16 mm. Besides, the zone of inhibition at 250 µg/mL with Candida albicans [2] turned out to be 18 mm; in the assay with Nakaseomyces glabratus [3], 14 mm. Besides, the MIC50 is 5.97 µg/mL (≈ 18.2 µM) against Candida albicans [4], 50 µg/mL (≈ 152 µM) in the assay on Pichia kudriavzevii [5] and 50 µg/mL (≈ 152 µM) against Nakaseomyces glabratus [6].

Turning to `O=C(/C=C/C=C/c1ccccc1)c1cc(Cl)sc1Cl`, the zone of inhibition at 250 µg/mL was 16 mm in the assay on Pichia kudriavzevii [1]; 11 mm in the assay with Proteus vulgaris; 9 mm in the assay with Staphylococcus aureus; 16 mm with Escherichia coli; 7 mm in the assay with Klebsiella pneumoniae; 20 mm in the assay with Aspergillus fumigatus. Moreover, the zone of inhibition at 250 µg/mL in the assay with Candida albicans [2] was found to be 8 mm; in the assay on Nakaseomyces glabratus [3], 16 mm. Also, the values for the MIC50 against Candida albicans [4], with Pichia kudriavzevii [5] and with Nakaseomyces glabratus [6] were 75 µg/mL (≈ 243 µM), 55.6 µg/mL (≈ 180 µM) and 60 µg/mL (≈ 194 µM), respectively.
